Source: ChEMBL document CHEMBL1125061, “Antitumor agents. 111. New 4-hydroxylated and 4-halogenated anilino derivatives of 4'-demethylepipodophyllotoxin as potent inhibitors of human DNA topoisomerase II” (1990)

What was measured:
[1] = In vitro cytotoxicity against KB cells after a 3-day incubation.; type: functional; conditions: Homo sapiens, 72 h, read-out: ID50 (the source's name)
Summary of the method: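 KB cell culture, 3-day incubation with drug; read-out was cell number. ID50 taken as the concentration giving a 50% reduction in cell number.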

[2] = target: T1, DNA topoisomerase II (Homo sapiens) (UniProt P11388+Q02880); assay: Inhibition of DNA topoisomerase II at 100 uM.; type: protein assay
Summary of the method: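 Human DNA topoisomerase II inhibition, tested at 25, 50 and 100 μM. […] The ID₅₀ is set from the degree of inhibition across the three concentrations.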

Homo sapiens = organism: Homo sapiens; assay: Cellular protein-DNA complex formation at 10 uM.; type: functional; set-up: reference not given here
[3] = target: T1, DNA topoisomerase II (Homo sapiens); assay: Evaluated for inhibitory activity against DNA topoisomerase II; type: protein assay

Row | Structure (SMILES) | IC50 [1] | inhibition [2] | Complex formation (Homo sapiens) | ID50 [3]
1 | COc1cc([C@@H]2c3cc4c(cc3[C@@H](Nc3cccc(Cl)c3)[C@H]3COC(=O)[C@H]23)OCO4)cc(OC)c1O | 2290 nM | 50% | 51% | –
2 | COc1cc([C@@H]2c3cc4c(cc3[C@@H](O[C@@H]3O[C@@H]5CO[C@@H](C)O[C@H]5[C@H](O)[C@H]3O)[C@H]3COC(=O)[C@H]23)OCO4)cc(OC)c1O [ETOPOSIDE] | 200 nM | 75% | 100% | 50000 nM
3 | COc1cc([C@@H]2c3cc4c(cc3[C@@H](Nc3cccc(F)c3)[C@H]3COC(=O)[C@H]23)OCO4)cc(OC)c1O | 230 nM | 75% | 158% | 50000 nM
4 | COc1cc([C@@H]2c3cc4c(cc3[C@@H](Nc3ccc(O)cc3)[C@H]3COC(=O)[C@H]23)OCO4)cc(OC)c1OC | 590 nM | 25% | 21% | –
5 | COc1cc([C@@H]2c3cc4c(cc3[C@@H](Nc3ccccc3O)[C@H]3COC(=O)[C@H]23)OCO4)cc(OC)c1O | 4540 nM | > 75% | 151% | 25000 nM
6 | COc1cc([C@@H]2c3cc4c(cc3[C@@H](Nc3cccc(O)c3)[C@H]3COC(=O)[C@H]23)OCO4)cc(OC)c1OC | 310 nM | 25% | 37% | –
7 | COc1cc([C@@H]2c3cc4c(cc3[C@@H](Nc3ccccc3F)[C@H]3COC(=O)[C@H]23)OCO4)cc(OC)c1O | 250 nM | 50% | 121% | –
8 | COc1cc([C@@H]2c3cc4c(cc3[C@@H](Nc3cccc(O)c3)[C@H]3COC(=O)[C@H]23)OCO4)cc(OC)c1O | 450 nM | > 75% | 290% | 5000 nM
9 | COc1cc([C@@H]2c3cc4c(cc3[C@@H](Nc3ccc(O)cc3)[C@H]3COC(=O)[C@H]23)OCO4)cc(OC)c1O | 2260 nM | 75% | 211% | 25000 nM
10 | COc1cc([C@@H]2c3cc4c(cc3[C@@H](Nc3ccccc3O)[C@H]3COC(=O)[C@H]23)OCO4)cc(OC)c1OC | 4110 nM | 25% | 6% | –
11 | COc1cc([C@@H]2c3cc4c(cc3[C@@H](Nc3cccc(Br)c3)[C@H]3COC(=O)[C@H]23)OCO4)cc(OC)c1O | 2360 nM | 25% | 62% | –
12 | COc1cc([C@@H]2c3cc4c(cc3[C@@H](Nc3cc(F)cc(F)c3)[C@H]3COC(=O)[C@H]23)OCO4)cc(OC)c1O | 1080 nM | 50% | 115% | 50000 nM
13 | COc1cc([C@@H]2c3cc4c(cc3[C@@H](Nc3ccccc3Cl)[C@H]3COC(=O)[C@H]23)OCO4)cc(OC)c1O | 2340 nM | 25% | 32% | –
14 | COc1cc([C@@H]2c3cc4c(cc3[C@@H](Nc3ccc(Br)cc3)[C@H]3COC(=O)[C@H]23)OCO4)cc(OC)c1O | 220 nM | 50% | 179% | 100000 nM
15 | COc1cc([C@@H]2c3cc4c(cc3[C@@H](Nc3ccc(F)cc3)[C@H]3COC(=O)[C@H]23)OCO4)cc(OC)c1O | 240 nM | > 75% | 213% | 10000 nM
16 | COc1cc([C@@H]2c3cc4c(cc3[C@@H](Nc3ccc(Cl)cc3)[C@H]3COC(=O)[C@H]23)OCO4)cc(OC)c1O | 220 nM | 75% | 99% | 50000 nM
17 | COc1cc([C@@H]2c3cc4c(cc3[C@@H](Nc3ccc(I)cc3)[C@H]3COC(=O)[C@H]23)OCO4)cc(OC)c1O | 340 nM | 25% | 64% | –
